Measurements: the RNAGym collection of RNA variant scans (doi:10.1126/science.aae0568)
This sample holds only a part of the variants without activity.

B1: tRNA (parent)
chain: GUUCCGUUGGCGUAAUGGUAACGCGUCUCCCUCCUAAGGAGAAGACUGCGGGUUCGAGUCCCGUACGGAACG

Variants of: B1
Assay: yeast fitness relative to wild type (ratio to wild type); higher = fitter; tRNA-Arg(CCU), competitive growth, 37 C, YPD
Summary of the method: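 Start and end populations of a pooled competition were compared by 100-nucleotide paired-end sequencing of gene amplicons. The Saccharomyces cerevisiae strains carried tRNA-Arg(CCU) gene variants at the native genomic locus, synthesised with a 3% per-site mutation rate at 69 sites, and competed in YPD at 37°C for 24 hours in six parallel replicates. Darwinian fitness relative to wild type was based on the change in genotype frequencies. Genotypes required ≥ 100 starting reads, and estimates < 0.5 were set to 0.5.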

| Variant | yeast fitness |
| --- | --- |
| C34A A42C C60G | ≤ 0.5 |
| U13A A37C A43U G50C A57G | ≤ 0.5 |
| C4U G18C A45U C49U | ≤ 0.5 |
| C27U A42U U53G G68C | 0.545 |
| G10C C24U C29A A42G A45U C46G U47A G50A U64G | ≤ 0.5 |
| U8C A14U C30A | ≤ 0.5 |
| C4G G10C C46A G68C | ≤ 0.5 |
| U2C G10A | 0.803 |
| U2C C29A A43G | 0.603 |
| C5A G17A C24U A36C | 0.538 |
| G6C A20U C30G C61A | ≤ 0.5 |
| U7G C55A | 0.665 |
| U2A C29A A45U | 0.542 |
| C5U C11U U32C C49U | 0.537 |
| G25A C60A C61G A65U | ≤ 0.5 |
| U19C C30G G51C | ≤ 0.5 |
| C11A A14U A21C C46U U53C A65G | 0.575 |
| U28G C29G | 0.608 |
| G18A C33A A36C A43G C55G | ≤ 0.5 |
| U53C A65C | 0.878 |
| A14C C30U G41C | 0.589 |
| U2C G12A | 0.993 |
| G6C A43G C49U C60A C62A | 0.691 |
| U2G C60G | 0.592 |

| Variant | yeast fitness |
| --- | --- |
| U19G C49U C62A A69G | ≤ 0.5 |
| C24G U53A C55G | ≤ 0.5 |
| C22G C30A U47A | ≤ 0.5 |
| U3C C34A G44A G52A U53C C55U | 0.527 |
| A15U G23C C33A G63C G68U | ≤ 0.5 |
| U7A A20G | 0.713 |
| A20G G23C C31U C46G A70U | 0.57 |
| G6A A14G C22G | ≤ 0.5 |
| U28A G38A C55G | ≤ 0.5 |
| C11U G17C | 0.768 |
| U7G G38C | 0.591 |
| U8C U35A | 0.6 |
| U19C U53A | 0.689 |
| G10C A37U A45G C66U | ≤ 0.5 |
| A15C A20C C55G A70G | ≤ 0.5 |
| U28C G67A | 0.652 |
| G12A A69U | 1.03 |
| U13A C46A A69C | 0.722 |
| A15U A21G G25C C33A A37U | 0.554 |
| A40G C46A G68C | 0.633 |
| C4A U16C G17A A40C A43U U47A C60A | ≤ 0.5 |
| C5A U19A | 0.843 |
| C5A C24U C62A A69C | ≤ 0.5 |
| A14G A45C C66U | 0.582 |

| Variant | yeast fitness |
| --- | --- |
| G38C C49G G50C C61U | 0.555 |
| A15U C24G A42C C66A | 0.59 |
| A37G | 0.734 |
| U26C G39A | 0.698 |
| U8A U13A A15U C46G A69U | ≤ 0.5 |
| A20U A65U | 0.705 |
| C4U U8A U32G U35A G68U | ≤ 0.5 |
| C22A C29U C33G C46U C62U | ≤ 0.5 |
| G17A U19C C24U | 0.75 |
| U3G C24A A40C | ≤ 0.5 |
| C22G C24U C29U C33U A37C G52A C66U | ≤ 0.5 |
| U7G A15G C61U G67A | ≤ 0.5 |
| G17A A21C U53A | ≤ 0.5 |
| U3G C22U C27U G56A | ≤ 0.5 |
| A40C G67U G68C | 0.585 |
| C4U C11U G25C G41A U54C | ≤ 0.5 |
| G48A G67U | 0.9 |
| C4G A14U C46U C60U A65C | ≤ 0.5 |
| U26A C66A A69C | ≤ 0.5 |
| C4A G9A U16A A40G C46U | ≤ 0.5 |
| A21U C22U U32A C49G | ≤ 0.5 |
| C4A C5U G39C A42C G52C C62U | ≤ 0.5 |
| U26C A65U | 0.896 |
| G12C C31G G51A C55G G68C | 0.627 |

| Variant | yeast fitness |
| --- | --- |
| U16G A37G A45C C61G A69C | ≤ 0.5 |
| A20G A36C | 0.596 |
| G25C G52A U54G | ≤ 0.5 |
| G9C U19C G48A C66U | 0.657 |
| G10C A14G C24A | ≤ 0.5 |
| A20C G39A U54A | 0.599 |
| G6A U16C | 0.974 |
| A15U A21G | 0.785 |
| C5A U35G G41A G56A A70C | 0.543 |
| C22U C34U A36U U53C | ≤ 0.5 |
| A20G A37G G44A | 0.658 |
| G12A A21U A69C | ≤ 0.5 |
| U7A C11G C27U A37C G51C | ≤ 0.5 |
| G6A U28C | 0.898 |
| C11A C24A U26A G44C | ≤ 0.5 |
| C27G A45G | 0.722 |
| A21G G52C | 0.639 |
| U13C U28C G48A C61G A69C | ≤ 0.5 |
| A45U C60G C66A | ≤ 0.5 |
| G6A A70C | 0.863 |
| C60U A65U | 0.816 |
| U16A U28A C49G | ≤ 0.5 |
| G10A U35A A37G A43U A45C | ≤ 0.5 |
| C4A G17C G51C G58A | ≤ 0.5 |

| Variant | yeast fitness |
| --- | --- |
| C29A C33U C55G | 0.633 |
| U19C C46A | 0.978 |
| C11U C31G C49G | 0.696 |
| C22U U26A C29U A43C G52C U53A | ≤ 0.5 |
| C5A A20C C29G A65U | ≤ 0.5 |
| U7A C49G C66A | ≤ 0.5 |
| G9A A57U C66U | 0.548 |
| U13A C55U G58A U59C C62U | ≤ 0.5 |
| C5U C60A C62G | ≤ 0.5 |
| C29A C61G C66U A69U | ≤ 0.5 |
| C22A C27A A36U G39C | ≤ 0.5 |
| U19C A40C | 1.1 |
| U13G C27A U28A C33U | ≤ 0.5 |
| C27G C31U G68A | ≤ 0.5 |
| C27U A45U C66U | 0.7 |
| C46A A69U | 1.1 |
| U7A U8G C30G A70U | 0.518 |
| C27U C55G | 0.675 |
| A57G C66G A69U | ≤ 0.5 |
| U7C A42U | 0.728 |
| G9A U26A A43U C55U | ≤ 0.5 |
| A14G G17C G58C | ≤ 0.5 |
| C11G G23C A36U G44C | 0.748 |
| U19A C24G C27U C30A G52C | 0.571 |

| Variant | yeast fitness |
| --- | --- |
| U3A G44C | 0.879 |
| A14C U19A A20C G51A U59C | 0.645 |
| C24U C34U A57U C60U | ≤ 0.5 |
| G17A U26C C61U A65G G67A | ≤ 0.5 |
| A14G U47G C62U | ≤ 0.5 |
| A20G C62A | 0.715 |
| A37U G51A U53G U54C | ≤ 0.5 |
| C11A C31G A42U | 0.537 |
| C5G A37G G41C | ≤ 0.5 |
| U47G C49A | 0.68 |
| C5U C22G C24G C30A C31U | ≤ 0.5 |
| C11U A15C G44C C46A | ≤ 0.5 |
| C5A C22G U26A A57C G67A A69U | ≤ 0.5 |
| C5G G17C C62U A65C | 0.52 |
| G51A A70U | 0.935 |
| U2G A20U U32A C46G | ≤ 0.5 |
| U13G A20G C22G | 0.581 |
| C30G A37G C61U | ≤ 0.5 |
| C5G U13G C29U G50C U59A | ≤ 0.5 |
| U7A U47A A65G | 0.523 |
| C11A U19G A36G C62A A69C | ≤ 0.5 |
| U7G G51C | 0.644 |
| C27G U28G A36U A45U C49G | ≤ 0.5 |
| C46A C55G C66U A69C | ≤ 0.5 |

| Variant | yeast fitness |
| --- | --- |
| U2C C49G | 0.798 |
| C31U C33A C62U | ≤ 0.5 |
| U2C A14C A40C | ≤ 0.5 |
| U13G U35A A37G A43U A45C A65C | ≤ 0.5 |
| C4A C11A C61U | ≤ 0.5 |
| U7G C49A | 0.665 |
| A21G C30U | 0.97 |
| G12C C46U G51C U64A | ≤ 0.5 |
| C4A A14G C24U U32G A43G | ≤ 0.5 |
| C11U A21C A42C G44A U54A C62U | ≤ 0.5 |
| A14C C31G C62A G67U | ≤ 0.5 |
| A20U C61A C62U A65U A69C | ≤ 0.5 |
| C24U C31G C33U U59A C62U | ≤ 0.5 |
| C5A U47A | 0.786 |
| G25C G41C C46U U59C A65U | ≤ 0.5 |
| C30U A36G G44A C61G | ≤ 0.5 |
| C5U A70C | 1.06 |
| U8A C60U | 0.551 |
| U19A C62A | 0.774 |
| G23C C29U | 0.604 |
| C49G C60U A69G | ≤ 0.5 |
| C22U G39C | 0.731 |
| U16G | 1 |
